Data on twelve molecules can be found in ChEMBL document CHEMBL1142933, “Rational design of novel, potent small molecule pan-selectin antagonists” (J Med Chem, 2007).

Experiment [1] has as its target T1, E-selectin (Homo sapiens) (UniProt P16581).
T1 sequence (whole entry): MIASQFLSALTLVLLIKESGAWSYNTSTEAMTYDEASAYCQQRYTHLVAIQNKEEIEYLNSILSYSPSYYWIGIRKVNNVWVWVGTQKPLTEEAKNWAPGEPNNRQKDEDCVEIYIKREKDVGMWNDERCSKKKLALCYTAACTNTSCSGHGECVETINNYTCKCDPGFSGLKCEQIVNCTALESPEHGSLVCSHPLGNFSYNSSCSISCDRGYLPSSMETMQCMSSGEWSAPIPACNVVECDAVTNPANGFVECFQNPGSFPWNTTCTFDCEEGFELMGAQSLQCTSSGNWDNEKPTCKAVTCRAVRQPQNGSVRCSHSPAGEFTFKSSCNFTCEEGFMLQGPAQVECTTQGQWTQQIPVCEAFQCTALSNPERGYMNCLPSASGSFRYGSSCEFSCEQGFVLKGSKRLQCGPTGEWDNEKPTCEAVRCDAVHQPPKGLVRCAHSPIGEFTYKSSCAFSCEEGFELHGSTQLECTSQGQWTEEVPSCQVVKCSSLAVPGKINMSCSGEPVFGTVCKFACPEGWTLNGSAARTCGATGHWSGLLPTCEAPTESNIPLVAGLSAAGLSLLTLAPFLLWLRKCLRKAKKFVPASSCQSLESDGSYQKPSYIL
Nature of the experiment: Inhibition of human E-selectin after 2 hrs at 100 uM. An outline of the steps:
(§1)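 Human E-, P- or L-selectin/Fc chimera (0.61 nM) captured on anti-Fc-coated wells, then incubated 2 h at 37 °C with peroxidase-streptavidin-complexed sLeX-tyrosine sulfate polyacrylamide ligand plus compound at 100 µM in HEPES buffer pH 7.4 with CaCl2, 1% DMSO. Bound ligand measured by TMB, OD 450 vs 620 nm; % inhibition reported.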

Experiment [2] deals with T2, P-selectin (Homo sapiens) (UniProt P16109).
T2 sequence (whole entry): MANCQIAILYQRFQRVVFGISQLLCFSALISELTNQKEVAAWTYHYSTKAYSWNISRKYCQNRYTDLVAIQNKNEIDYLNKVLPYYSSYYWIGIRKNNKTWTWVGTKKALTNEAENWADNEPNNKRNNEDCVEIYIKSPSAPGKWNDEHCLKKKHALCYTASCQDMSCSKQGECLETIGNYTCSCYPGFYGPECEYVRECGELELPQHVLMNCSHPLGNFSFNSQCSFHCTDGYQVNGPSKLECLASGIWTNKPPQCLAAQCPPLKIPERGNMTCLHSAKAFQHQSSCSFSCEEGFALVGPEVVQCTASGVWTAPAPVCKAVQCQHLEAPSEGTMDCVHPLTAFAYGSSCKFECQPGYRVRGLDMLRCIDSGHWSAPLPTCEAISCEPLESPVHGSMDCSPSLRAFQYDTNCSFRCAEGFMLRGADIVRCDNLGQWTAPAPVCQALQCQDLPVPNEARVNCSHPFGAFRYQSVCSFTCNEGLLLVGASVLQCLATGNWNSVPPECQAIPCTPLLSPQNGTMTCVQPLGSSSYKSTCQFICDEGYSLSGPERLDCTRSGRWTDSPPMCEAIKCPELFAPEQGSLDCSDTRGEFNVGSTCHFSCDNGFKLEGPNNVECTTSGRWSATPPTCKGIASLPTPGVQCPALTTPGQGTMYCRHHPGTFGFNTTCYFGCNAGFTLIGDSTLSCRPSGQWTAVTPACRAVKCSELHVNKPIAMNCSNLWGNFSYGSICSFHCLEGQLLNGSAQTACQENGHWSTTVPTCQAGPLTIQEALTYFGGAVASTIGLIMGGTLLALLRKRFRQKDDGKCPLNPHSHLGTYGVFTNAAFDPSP
Nature of the experiment: Inhibition of human P-selectin after 2 hrs at 100 uM. An outline of the steps:
as §1

Experiment [3] has as its target T3, L-selectin (Homo sapiens) (UniProt P14151).
T3 sequence (whole entry): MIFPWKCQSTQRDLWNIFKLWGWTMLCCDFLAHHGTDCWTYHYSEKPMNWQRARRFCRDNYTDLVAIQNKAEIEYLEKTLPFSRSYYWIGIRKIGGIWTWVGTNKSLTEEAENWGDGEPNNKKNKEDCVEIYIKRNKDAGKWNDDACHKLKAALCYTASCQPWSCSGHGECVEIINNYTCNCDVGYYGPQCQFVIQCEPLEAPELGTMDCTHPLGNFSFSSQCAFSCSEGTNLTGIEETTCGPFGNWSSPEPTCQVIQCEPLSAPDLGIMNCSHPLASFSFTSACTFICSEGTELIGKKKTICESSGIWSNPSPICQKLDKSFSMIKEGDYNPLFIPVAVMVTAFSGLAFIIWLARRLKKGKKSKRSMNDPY
Nature of the experiment: Inhibition of human L-selectin after 2 hrs at 100 uM. In short, it runs like this: as §1

The test system of experiment [4] is HL-60. Nature of the experiment: Inhibition of attachment of HL60 cells to E-selectin at 109 uM after 5 mins. Type of experiment: functional. The note with it: Homo sapiens, HL-60, 5 min. In short, it runs like this: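 Dishes coated with E- or P-selectin/Fc chimera, blocked with BSA, mounted in a parallel flow chamber run recirculating; HL-60 cells at 2.4 million/mL final. Cells attached after 5 min continuous flow at calculated shear 1 dyn/cm², with 109 µM compound or DMSO vehicle, counted in five low power fields. Mean inhibition as % of vehicle control from mean cells/field of at least two independent experiments.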

The test system of experiment [5] is HL-60. Nature of the experiment: Inhibition of attachment of HL60 cells to P-selectin at 109 uM after 5 mins. Type of experiment: functional. The note with it: Homo sapiens, HL-60, 5 min. An outline of the steps: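 Dishes coated with E- or P-selectin/Fc chimera, blocked with BSA, mounted in a parallel flow chamber run recirculating; HL-60 cells at 2.4 million/mL final. Mean inhibition as % of vehicle control from mean cells/field of at least two independent experiments.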

The target in another experiment is T4, E-selectin (Homo sapiens, UniProt P16581).
T4 sequence (P16581 whole entry): T1 sequence (whole entry)
Nature of the experiment: Inhibition of human E-selectin after 2 hrs. In short, it runs like this: (§2)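 Biotinylated sLeX-tyrosine sulfate polyacrylamide complexed with streptavidin-peroxidase added with compound at varying concentrations (HEPES pH 7.4, 1 mM CaCl2, 1% DMSO), 2 h 37 °C. TMB read-out, OD 450 vs 620 nm.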

The target of another experiment is T5, P-selectin (Homo sapiens, UniProt P16109).
T5 sequence (P16109 whole entry): T2 sequence (whole entry)
Kind of experiment: Inhibition of human P-selectin after 2 hrs. In short, it runs like this:
as §2

The target of the next experiment is T6, L-selectin (Homo sapiens, UniProt P14151).
T6 sequence (P14151 whole entry): T3 sequence (whole entry)
Kind of experiment: Inhibition of human L-selectin after 2 hrs. An outline of the steps: as §2

Consider `O=c1cc(-c2ccccc2)oc2cc(O)cc(O)c12`, for which the inhibition (commonly the relative decrease from the control value, in per cent) in experiment [1] was 15%; in experiment [2], -5.3%; in experiment [3], 4.3%.
`O=C(O)c1cccc(O)c1O`: the inhibition in experiment [1] was 6%; in experiment [2] it was -3%; in experiment [3], 1.1%.
`O=C(O)c1ccc(O)c(O)c1`: the inhibition was 19.5% in experiment [1] and 1.3% in experiment [3].
Turning to `Oc1cccc(O)c1O` [PYROGALLOL], the inhibition in experiment [1] worked out at 8.3%; in experiment [2], 1.7%; in experiment [3] it was 13.5%. Moreover, the inhibition at 109 µM in the experiment on HL-60 [4] turned out to be 47%; with HL-60 [5] it was 24%.
In the case of `O=C(O)Cc1ccc(-c2ccccc2NC(=O)CCCc2ccc(O)c(O)c2O)s1`, the results for the concentration for half-maximal inhibition (IC50) against E-selectin, on P-selectin and at L-selectin were greater than 500 µM, 24.8 µM and 41.7 µM, respectively. For the same molecule, the values for the inhibition at 109 µM in the experiment with HL-60 [4] and in the experiment with HL-60 [5] were 26% and 47%, respectively.
For `O=C(O)Cc1ccc(-c2ccccc2NC(=O)/C=C/c2cc(O)c(O)c(O)c2)s1`, in that order: 48.6 µM, 19.5 µM, 21.3 µM, 28% and 23%.
Taken in the same sequence, the figures for `O=C(O)Cc1ccc(-c2ccccc2NC(=O)Cc2cc(O)c(O)c(O)c2)s1` were 3.3 µM, 2.4 µM, 3.1 µM, 35% and 11%.
With `O=C(O)C1=C[C@@H](O)[C@@H](O)[C@H](O)C1`, the inhibition is 25.6% in experiment [1], -1% in experiment [2] and 12.2% in experiment [3].
As to `O=C(O)Cc1ccc(-c2ccc(NC(=O)c3cccc(-c4ccc(O)c(O)c4O)c3)cc2)s1`, the IC50 (usually the point on the concentration scale where inhibition reaches its midpoint) against E-selectin was 9.7 µM; against P-selectin, 0.57 µM; against L-selectin it was 0.79 µM. For the same molecule, the inhibition at 109 µM in the experiment on HL-60 [4] amounted to 47%; in the experiment on HL-60 [5], 83%.
Consider `O=c1c(O)cccc2cc(O)c(O)c(O)c12`, for which the inhibition is 3.1% in experiment [1], 77% in experiment [2] and 83.6% in experiment [3].
Turning to `O=C(O)Cc1ccc(-c2ccccc2NC(=O)c2cccc(-c3cc(O)c(O)c(O)c3)c2)s1`, the half-inhibitory concentration (IC50) against E-selectin is greater than 500 µM; at P-selectin, 21.8 µM; against L-selectin it was 37.6 µM. Also, the inhibition at 109 µM in the experiment on HL-60 [4] came to 32%; in the experiment with HL-60 [5], 45%.
In the case of `O=c1cc(-c2ccccc2)oc2cc(O)c(O)c(O)c12`, the inhibition in experiment [1] is 37.6%; in experiment [2], 52%; in experiment [3], 51.7%.
